MrgX1 ag = agonists of human MrgX1 receptor; MrgX1-HEK293 cells, Fluo-4 calcium fluorescence, agonist mode; active compounds read high; B-score at 10 µM; hit rate 0.44% among 310,000; AID 588627;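 active = calcium response B-score plate-corrected fluorescence ratio at least 3 library SD, with starting fluorescence B-score inside 5 SD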
Target sequence (Q96LB2 whole entry, looked up): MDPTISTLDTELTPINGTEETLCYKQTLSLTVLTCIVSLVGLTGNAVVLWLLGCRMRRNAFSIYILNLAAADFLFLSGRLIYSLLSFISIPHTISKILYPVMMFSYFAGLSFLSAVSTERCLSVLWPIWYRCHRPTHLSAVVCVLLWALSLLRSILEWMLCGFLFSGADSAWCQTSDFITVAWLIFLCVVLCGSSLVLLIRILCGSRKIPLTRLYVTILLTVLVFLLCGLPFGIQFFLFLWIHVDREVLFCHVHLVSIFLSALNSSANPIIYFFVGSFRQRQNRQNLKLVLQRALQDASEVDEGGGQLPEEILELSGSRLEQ
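Material: MrgX1-expressing HEK293 cells; input: 15,000 cells per well; doses: test compound given as first of three sequential additions; schedule: overnight plating before 1 h dye loading; technique: Fluo-4 NW calcium-flux fluorescence, kinetic read; evaluation: baseline-normalised fluorescence change ratio, B-scored; control set: plate-wise positive and negative controls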
MrgX1 PAM = human MrgX1 positive allosteric modulation, primary screen | Q96LB2 | MrgX1-HEK293, Fluo-4 calcium flux, FDSS; active compounds read high | hit rate 0.63% among 310,000 | B-score at 10 µM;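 active = plate-corrected calcium response at least 3 library SD above typical, normal starting fluorescence, not activating the receptor alone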;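 also: compound read alongside a low EC10 to EC30 dose of BAM8-22 agonist; peak minus trough fluorescence over baseline measured at the second addition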
MrgX1 antagonist = antagonists of human MrgX1 receptor. MRGX1-HEK293 calcium flux, Fluo-4, BAM8-22 antagonism; active compounds read low. B-score at 10 µM. hit rate 1.3% among 310,000;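 active = calcium-response B-score plate-corrected more than 3 library SD below zero, starting fluorescence within 5 deviations, no agonist response on first addition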;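 also: peak minus trough fluorescence over baseline after final BAM8-22 challenge near maximal dose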
RGS4 pot = RGS4 potentiation or activation | HEK293 M3R/inducible RGS4, carbachol calcium flux Fluo4; active compounds read low | B-score at 10 µM | hit rate 0.92% among 310,000;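 active = B-score of the integrated calcium signal more than 4 SD below the library mean, with starting fluorescence not abnormally high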;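 also: negative B-score means reduced calcium response which marks RGS4 activation or potentiation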
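System: HEK293 FlpIn-TREx cells, stable M3R, doxycycline-inducible RGS4. Timing: overnight RGS4 induction, 30 min dye load 37 °C, 20 min compound RT. Also added: carbachol, ECmax concentration. Measured by: Fluo4 fluorescence kinetic imaging of calcium. Evaluation: integrated calcium ratio converted to B score.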
RGS4 inh = human RGS4 inhibition. P49798. HEK293 M3R/RGS4 inducible, Fluo-4 calcium flux; active compounds read high; triggered by carbachol at its EC20. B-score at 10 µM. hit rate 0.45% among 310,000;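 active = B-score, a plate-corrected calcium signal, over three deviations above library mean, with baseline fluorescence within five deviations of library mean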;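 also: RGS4 expression induced by doxycycline in cells with stable M3 receptor; B-score is computed from the integrated fluorescence ratio over baseline after carbachol; higher B-score means a larger calcium signal and so more RGS4 inhibition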
Target sequence (P49798 whole entry, looked up): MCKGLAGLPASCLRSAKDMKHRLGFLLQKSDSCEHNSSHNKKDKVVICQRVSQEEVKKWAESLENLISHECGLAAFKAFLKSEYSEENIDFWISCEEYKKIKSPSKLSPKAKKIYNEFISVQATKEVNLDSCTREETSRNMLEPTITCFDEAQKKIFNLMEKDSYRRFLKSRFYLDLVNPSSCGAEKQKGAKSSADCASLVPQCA
MrgX1 ag confirm = reconfirmed activator of human MrgX1 receptor signaling; shares compounds with MrgX1 ag; activation, % at 10 µM; AID 602412; MrgX1-HEK293, Fluo-4 calcium fluorescence, FDSS; hit rate 78% among 600;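 active = calcium signal rise, corrected for plate position, at least 3 library SD high, with starting brightness within 5 such deviations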
HEK293 Ca flux = MrgX1 antagonist counter-screen hit in parental HEK293 cells; fluorescence ratio F(max-min)/F0 at 10 µM; AID 624111; Fluo-4 calcium fluorescence, FDSS; shares compounds with MrgX1 antagonist; hit rate 2% among 4,000;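 active = duplicate-averaged calcium fluorescence ratio at least three times the standard deviation of buffer wells, a nonspecific response in parental cells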
HEK293 Ca counter = MrgX1 allosteric activator counter-screen hit in parental HEK293 cells. fluorescence ratio F(max-min)/F0 at 10 µM. parental HEK293 calcium flux, Fluo-4 fluorescence ratio; active compounds read high. shares compounds with MrgX1 antagonist. hit rate 0.4% among 4,000;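 active = calcium fluorescence ratio, averaged over duplicates, at least 3 SD of the buffer-well ratio, meaning a nonspecific response in receptor-free cells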;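 also: untransfected parental HEK293 lacking MrgX1 used as counterscreen for MrgX1 allosteric activators; fluorescence change taken during the second addition on a kinetic imager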
HEK293 Ca cntr2 = activity in parental HEK293 cells lacking MrgX1 receptor; shares compounds with MrgX1 antagonist; Fluo-4 calcium fluorescence (FDSS); active compounds read high; fluorescence ratio F(max-min)/F0 at 10 µM; hit rate 8.7% among 4,000; AID 624115;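 active = calcium fluorescence ratio at least three times the spread of buffer wells, meaning a non-specific response in parental cells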
Large screens that a line does not name were inactive (follow-up assays come after a bar, where shown). Only some compounds are listed: those with a hit (about 3.5% of all), similar ones and a draw of the others.

O=C(NC(=S)Nc1ccccc1)c1ccc(-c2ccccc2)cc1	none
CCCCn1c(N)c(N(Cc2ccccc2OC)C(=O)C(C)C)c(=O)[nH]c1=O	none
CCOC(=O)c1ccc(Oc2coc3cc(O)ccc3c2=O)cc1	none
Cc1ccccc1C(=O)N1CCC(C(=O)N(C)CC(=O)Nc2cccc(F)c2)CC1	none
COc1ccc(CNS(=O)(=O)c2ccc(-c3ccc(=O)[nH]n3)s2)cc1OC	none
Cc1nc(=O)c(-c2ccccc2)c(C)n1-c1ccc(S(N)(=O)=O)cc1	none
CCn1cc(S(=O)(=O)N2CCc3ccccc3C2)cn1	none
COc1ccc(-c2[nH]c(-c3ccccc3)nc2SCC(=O)NC2CCCC2)cc1	MrgX1 ag 29 | MrgX1 ag confirm 208% | HEK293 Ca flux inactive | HEK293 Ca counter inactive | HEK293 Ca cntr2 46
Cc1occc1-c1nnc(SCC(=O)N2CCc3ccccc32)o1	MrgX1 ag 37 | MrgX1 ag confirm 207% | HEK293 Ca flux inactive | HEK293 Ca counter inactive | HEK293 Ca cntr2 inactive
Cc1cc(OCC(O)CN(C)C(=O)C(C)Oc2ccccc2)ccc1Cl (centres undefined)	none
O=C(c1csc2c1CCCC2)N1CCN(c2cccc(C(F)(F)F)c2)CC1	none
O=C(Nc1ccccc1)Nc1ccc2ccccc2c1	MrgX1 ag 34 | MrgX1 ag confirm inactive | HEK293 Ca flux inactive | HEK293 Ca counter inactive | HEK293 Ca cntr2 inactive
CN1C=CC=C/C1=C1\SC(=S)N(c2ccccc2)C1=O	none
CC1=NNC(=O)C1Cc1ccccc1C (centres undefined)	none
CCOC(=O)c1ccccc1NC(=O)COC(=O)c1c(CC)noc1C	none
CCCOc1ccc(C(=O)NNC(=S)NC(=O)c2cccs2)cc1	MrgX1 ag 110, RGS4 pot -8.62 | MrgX1 ag confirm 495.6% | HEK293 Ca flux inactive | HEK293 Ca counter inactive | HEK293 Ca cntr2 104
Nc1nc2ccccc2n1CCOc1ccc(F)cc1	MrgX1 ag 41 | MrgX1 ag confirm 134% | HEK293 Ca flux inactive | HEK293 Ca counter inactive | HEK293 Ca cntr2 inactive
NCCC(=O)N1c2ccccc2Sc2ccc(Cl)cc21	MrgX1 ag 78.5 | MrgX1 ag confirm 243.6% | HEK293 Ca flux inactive | HEK293 Ca counter inactive | HEK293 Ca cntr2 inactive
C=CCSC(=S)NC1CCS(=O)(=O)C1 (centres undefined)	MrgX1 ag 30.8 | MrgX1 ag confirm inactive | HEK293 Ca flux inactive | HEK293 Ca counter inactive | HEK293 Ca cntr2 inactive
O=C(NCCCN1CCOCC1)c1ccccc1N1C(=O)[C@@H]2Cc3c([nH]c4ccccc34)C(c3ccc(F)cc3)N2C1=O (some centres undefined)	none
CC1=C(C(=O)OC(C)C)C(c2ccc(Cl)cc2)n2c(s/c(=C\c3ccc(OCC(=O)O)cc3)c2=O)=N1 (centres undefined)	none
CCc1ccc(CNc2ccc3c(c2)ncn3CC)cc1	MrgX1 ag 29.9 | MrgX1 ag confirm 165.6% | HEK293 Ca flux inactive | HEK293 Ca counter inactive | HEK293 Ca cntr2 inactive
CCCNC(=O)c1ccccc1NC(=O)CN(c1ccccc1)S(=O)(=O)N(C)C	none
CC(C)CC(=O)NC(=S)NNC(=O)c1ccc([N+](=O)[O-])cc1	MrgX1 ag 81 | MrgX1 ag confirm 279.8% | HEK293 Ca flux inactive | HEK293 Ca counter inactive | HEK293 Ca cntr2 72.1
COc1ccc(Cl)cc1S(=O)(=O)N1CCCC(C(=O)NCc2ccccc2)C1 (centres undefined)	none
CC1(c2ccc(OC(F)F)cc2)NC(=O)N(CC(=O)Nc2cccnc2Cl)C1=O (centres undefined)	MrgX1 ag 33 | MrgX1 ag confirm 137% | HEK293 Ca flux inactive | HEK293 Ca counter inactive | HEK293 Ca cntr2 47
COc1ccccc1NC(=O)Nc1nc(CC(=O)NCc2c(F)cccc2F)cs1	none
Cc1c(C(O)CN2CCN(Cc3ccc4c(c3)OCO4)CC2)c2ccccc2n1C (centres undefined)	MrgX1 ag 33 | MrgX1 ag confirm inactive | HEK293 Ca flux inactive | HEK293 Ca counter inactive | HEK293 Ca cntr2 inactive
COC(=O)c1sc(-c2ccc(Cl)cc2)cc1NC(=O)CSCC(=O)O	none
CCCOc1ccc(-c2csc3ncn(Cc4ccc(C(=O)O)cc4)c(=O)c23)cc1	MrgX1 ag 32 | MrgX1 ag confirm 204% | HEK293 Ca flux inactive | HEK293 Ca counter inactive | HEK293 Ca cntr2 inactive
O=C(CC1CCCCC1)c1c(O)c2ccccc2oc1=O	MrgX1 ag 87.4 | MrgX1 ag confirm 427.6% | HEK293 Ca flux inactive | HEK293 Ca counter inactive | HEK293 Ca cntr2 91.6
Nc1ccc(-c2cnc3ccccc3n2)cc1	MrgX1 ag 28 | MrgX1 ag confirm 87% | HEK293 Ca flux inactive | HEK293 Ca counter inactive | HEK293 Ca cntr2 inactive
CC(NC(=O)Cn1nc(C(F)(F)F)c2c1CCC2)c1ccccc1 (centres undefined)	MrgX1 ag 31 | MrgX1 ag confirm 134% | HEK293 Ca flux inactive | HEK293 Ca counter inactive | HEK293 Ca cntr2 inactive
Cc1ccc(C(=O)NNC(=O)CSc2nnc(C(C)C)n2C)cc1	none
CCOc1ccccc1/C=C(\C#N)C(=O)NC1CC1	none
O=C(C1Cc2ccccc2CN1S(=O)(=O)c1ccc(F)cc1)N1CCCCC1 (centres undefined)	MrgX1 ag 33.4 | MrgX1 ag confirm 242.8% | HEK293 Ca flux inactive | HEK293 Ca counter inactive | HEK293 Ca cntr2 73.5
Cc1sc(NC(=O)C2CCCCC2C(=O)O)c(C(N)=O)c1-c1ccc(C(C)(C)C)cc1 (centres undefined)	MrgX1 ag 95 | MrgX1 ag confirm 299% | HEK293 Ca flux inactive | HEK293 Ca counter inactive | HEK293 Ca cntr2 68
CCCCOc1ccc(CSC(=N)N)cc1Cl	MrgX1 ag 35 | MrgX1 ag confirm 164% | HEK293 Ca flux inactive | HEK293 Ca counter inactive | HEK293 Ca cntr2 inactive
COc1ccc(N=C(N)SCc2ccccn2)cc1	MrgX1 ag 87 | MrgX1 ag confirm 341% | HEK293 Ca flux inactive | HEK293 Ca counter inactive | HEK293 Ca cntr2 92
CCOC(=O)c1ccc2c(c1)NCc1cccc(OC)c1O2	MrgX1 ag 28 | MrgX1 ag confirm inactive | HEK293 Ca flux inactive | HEK293 Ca counter inactive | HEK293 Ca cntr2 inactive
O=C(OCc1cc2ccccc2[nH]c1=O)c1cccs1	MrgX1 ag 38 | MrgX1 ag confirm inactive | HEK293 Ca flux inactive | HEK293 Ca counter inactive | HEK293 Ca cntr2 inactive

Screens: PubChem BioAssay, Johns Hopkins Ion Channel Center
